AF4-AF9 inh: MLL-AF4/AF9 protein interaction inhibition | P42568 | AlphaScreen, biotin-AF4 peptide binding to FLAG-AF9 | 0.47% of 350,000 active | inhibition, % at 10 µM;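 active = every replicate reaching a set inhibition limit, whatever the replicate mean, cut at about 25% in these data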;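 note: 0% = plate neutral control median and 100% = total signal loss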
NSD2 HMT inh: blocks human histone methyltransferase NSD2 | NSD2 peptide methylation, AlphaScreen, 120 min | inhibition, % at 12.5 µM | 0.54% of 310,000 active | O96028 | AID 743445; in the data active = inhibition above about 50%
RAD52 anneal inh: blocks human RAD52 DNA annealing; P43351; recombinant RAD52 DNA annealing, FRET fluorescence; AID 651710; inhibition, % at 18.7 µM; 0.46% of 360,000 active;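 active = every replicate showing at least 50% inhibition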
FN deposition inh: fibronectin deposition inhibition. inhibition, % at 12.6 µM. 0.086% of 350,000 active. AH1F fibroblasts, Alexa488-fibronectin deposition fluorescence, overnight;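 active = mean inhibition across replicates of 30% or more, regardless of how many single replicates reach that level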;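 note: positive control wells lacked labelled fibronectin entirely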
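Material – AH1F fibroblast monolayer, labelled fibronectin deposition · Reagent – labelled fibronectin 24 nM · Timing – 1 h adhesion, overnight exposure · Measured by – fluorescence at 485 nm excitation, 525 nm emission · Read-out – inhibition of fibronectin deposition signal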
RAD54 branch: RAD54 (human) branch migration inhibition; RAD54 Holliday junction branch migration, FAM/BHQ fluorescence; inhibition, % at 10.4 µM; Q92698; 0.14% of 360,000 active;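 active = mean normalized replicate activity at least 40 and at least half of replicates scoring 40 or more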;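 note: 0% = median of neutral control wells and 100% = median of positive control wells; inhibitors cause a drop in the FAM fluorescence signal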
Target sequence (Q92698 whole entry, looked up): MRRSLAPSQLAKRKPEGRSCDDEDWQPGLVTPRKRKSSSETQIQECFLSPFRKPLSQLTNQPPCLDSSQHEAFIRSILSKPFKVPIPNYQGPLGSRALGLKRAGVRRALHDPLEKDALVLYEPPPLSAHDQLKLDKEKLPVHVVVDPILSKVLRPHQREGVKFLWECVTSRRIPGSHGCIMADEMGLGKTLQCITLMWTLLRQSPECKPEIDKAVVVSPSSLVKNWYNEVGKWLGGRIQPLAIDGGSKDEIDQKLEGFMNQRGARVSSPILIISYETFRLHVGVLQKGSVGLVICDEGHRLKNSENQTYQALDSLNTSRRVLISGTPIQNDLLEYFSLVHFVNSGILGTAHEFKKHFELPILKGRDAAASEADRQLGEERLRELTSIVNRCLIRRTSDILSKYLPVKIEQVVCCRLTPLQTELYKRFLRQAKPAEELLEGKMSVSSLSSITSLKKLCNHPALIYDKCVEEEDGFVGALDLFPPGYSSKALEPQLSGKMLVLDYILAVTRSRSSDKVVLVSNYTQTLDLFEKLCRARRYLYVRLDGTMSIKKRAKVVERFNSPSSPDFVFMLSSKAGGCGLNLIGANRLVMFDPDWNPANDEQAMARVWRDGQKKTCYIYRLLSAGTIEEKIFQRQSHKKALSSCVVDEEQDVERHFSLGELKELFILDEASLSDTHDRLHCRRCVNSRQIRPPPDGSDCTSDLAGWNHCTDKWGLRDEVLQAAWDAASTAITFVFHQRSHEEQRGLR
N-glyco inh: blocks N-linked glycosylation in D54 reporter cells; D54 ERlucT glycosylation luciferase reporter, 24 h; percent of 100 nM tunicamycin response; reporter increase, % at 12.5 µM; 0.23% of 360,000 active;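 active = mean luciferase reporter signal, scaled so untreated is 0 and the glycosylation-blocking control 100, at or above a set limit in every replicate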;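 note: luciferase carries N-glycosylation sites so blocking glycosylation raises the light; 0% = median of neutral control wells and 100% = median of 100 nM tunicamycin wells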
An asterisk follows results filed as active; · = no result shown. This is a sample that favours compounds with a hit; in the whole collection about 1.2% have one here.

SMILES	AF4-AF9 inh	NSD2 HMT inh	RAD52 anneal inh	FN deposition inh	RAD54 branch	N-glyco inh
CC(=O)Nc1sc(C)c(C)c1C(=O)OCC(=O)Nc1cccc(C)c1	-10	-1	-13	18	-10	66*
CN(C)C=Nc1ncc2c3ccccc3n(CCN(C)C)c2c1C#N	·	6	·	·	88*	2
N#Cc1cccc(-c2ccc([C@@H]3[C@H]4CN(Cc5ccccc5F)CCCCN4[C@H]3CO)cc2)c1	7	·	14	12	28	·
N#C[C@@H]1[C@@H](c2ccc(C#Cc3cccnc3)cc2)[C@@H](CO)N1C(=O)C1CCCC1	-2	·	-37	2	·	·
CCOC(=O)c1c(C)n(OCc2ccccc2)c2ccc3nonc3c12	33*	0	-9	·	-4	-2
COc1ccc2c(c1)[C@H]1[C@H](CO2)[C@H](c2ccccc2)[C@]2(C)C(=O)Nc3cc(C)ccc3C(=O)N12	1	·	-9	7	-5	51*
O=C(Nc1ccc(C(F)(F)F)cc1)N[C@@H]1CC[C@@H](CC(=O)N2CCCCC2)O[C@H]1CO	-4	·	-2	1	1	·
O=C(NCc1cccc(Cl)c1)C1Cc2c(-c3cccc(F)c3)ccnc2O1 (centres undefined)	-8	-3	-10	19	4	2
CNC(=O)C[C@H]1CC[C@H]2[C@@H](COc3ccc(NC(=O)CC(F)(F)F)cc3C(=O)N2C)O1	·	·	·	5	-6	·
COC(=O)/C(=N/Nc1ccccc1)N1CCCc2ccccc21	37*	2	-2	6	0	-7
COc1ccc(N/N=C(/C(N)=O)C2=NC(C)(C)Cc3ccccc32)cc1	37*	18	11	-7	·	-4
CCCNC(=O)[C@H]1[C@H](CO)[C@H]2Cn3c(cccc3=O)[C@H]2N1CC1CCCC1	-3	·	-19	-1	·	·
Cc1cc(NCCN2CCOCC2)c2ccc3ccccc3c2n1	1	4	22	12	·	38*
O=C(NCC1CC1)[C@H]1[C@H](CO)[C@H]2Cn3c(ccc(C4=CCCCC4)c3=O)[C@H]2N1Cc1ccccc1F	7	·	-17	·	3	·
O=[N+]([O-])c1ccc(CNc2ccc(Cl)cc2)s1	30*	2	-14	-6	-3	8
Fc1cccc(-c2ccc(C3[C@H]4CNC[C@@H]3N4Cc3ccccc3F)cc2)c1 (some centres undefined)	2	·	60*	1	·	·
CC(C)NC(=O)Nc1ccc2c(c1)CC(=O)N([C@@H](C)CO)C[C@H](C)[C@@H](CN(C)C)O2	-2	·	11	-14	-7	·
Nc1ccc2ccccc2c1N=Nc1ccccc1	36*	19	0	5	-9	-2
C[C@H](NC(=O)C[C@H]1CC[C@H]2[C@@H](COC[C@@H](O)CN2C(=O)Nc2cccc(F)c2)O1)c1ccccc1	-5	·	0	-1	-3	·
O=C(CNC(=O)c1ccco1)N=Nc1c(O)n(CCc2ccccc2)c2ccccc12	-15	5	-7	-5	8	34*
CNC[C@@H]1Oc2c(NC(=O)C3CCCCC3)cccc2C(=O)N([C@H](C)CO)C[C@@H]1C	-3	·	-16	-1	-7	·
COc1ccc2c3c(n(C)c2c1)[C@H](CO)N(C(=O)c1ccccc1)CC31CN(Cc2ccccc2OC)C1	45*	·	·	·	·	·
C[C@@H]1CN([C@H](C)CO)C(=O)Cc2cc(N(C)C)ccc2O[C@H]1CN(C)Cc1ccc(Cl)c(Cl)c1	·	·	·	0	·	·
CN1CCCCN2[C@H](CO)[C@H](c3ccc(/C=C/c4ccccc4)cc3)[C@H]2C1	17	·	77*	·	13	·
CNC[C@H]1OCCCC[C@@H](C)Oc2ccc(NS(=O)(=O)c3ccc(C)cc3)cc2C(=O)N([C@@H](C)CO)C[C@@H]1C	·	·	·	-3	·	·
SMILES	AF4-AF9 inh	NSD2 HMT inh	RAD52 anneal inh	FN deposition inh	RAD54 branch	N-glyco inh
O=C1C=CC(=O)N1CCCCCCCCCCN1C(=O)C=CC1=O	-2	-3	-10	44*	-3	-3
COc1ccc2c3c(n(C)c2c1)[C@@H](CO)NCC31CN(Cc2ccc(Cl)cc2)C1	45*	·	·	·	·	·
O=[N+]([O-])c1ccc(C=NN2CCCCCC2)cc1	35*	5	-9	-3	·	-8
C[C@H](CO)N1C[C@H](C)[C@H](CN(C)C(=O)Nc2ccc(F)cc2)Oc2ncc(C3=CCCC3)cc2C1=O	-1	·	6	-2	1	·
COc1ccccc1N1C(=N)S/C(=C\c2ccc(-c3ccccc3C(=O)O)o2)C1=O	2	1	-30	-5	·	2
COc1ccc(C2(CNC(=O)c3cc(OC)c(OC)c(OC)c3)CCCC2)cc1OC	5	1	-6	-14	-4	35*
Cc1ccc(S(=O)(=O)N[C@H]2CC[C@H](CCn3cc(C(C)C)nn3)O[C@H]2CO)cc1	0	·	9	·	-11	·
ClCc1nc2ccccc2c2ccccc12	-1	14	-78	12	1	63*
CCNC(=O)[C@@H]1[C@@H](CO)[C@@H]2Cn3c(ccc(-c4ccccc4F)c3=O)[C@H]1N2C(=O)CC	1	·	101*	·	2	·
COC(=O)/C(=N/Nc1ccc(C)cc1)N1CCCc2ccccc21	17	2	-6	-1	·	-5
O=C(c1ccc(Br)cc1)C(CN1CCOCC1)c1ccccc1 (centres undefined)	1	2	-4	34*	-4	-21
COc1ccc2c3c([nH]c2c1)[C@H](CO)N(C(C)=O)CC31CN(Cc2ccccc2Cl)C1	26*	·	9	-10	·	·
Cn1cnc(Sc2ncnc3nc[nH]c23)c1[N+](=O)[O-]	-2	·	-4	8	0	136*
COc1cccc(S(=O)(=O)N[C@H]2CC[C@H](CCN)O[C@@H]2CO)c1	4	·	-10	-1	-4	·
CCOC(=O)N1CCN(S(=O)(=O)c2ccc(C(=O)N(CCCN(C)C)c3nc4ccc(Cl)cc4s3)cc2)CC1	4	4	16	-3	5	-3
Cc1ccnc(NC(=O)c2cccc(NC(=O)c3ccccc3Cl)c2)c1	·	-1	·	·	·	·
Cc1ccc(NC(=O)Nc2ccc3c(c2)C(=O)N(C)[C@H]2CC[C@H](CC(=O)O)O[C@H]2CO3)cc1	-5	·	12	5	-15	·
C[C@H]1CN([C@@H](C)CO)C(=O)c2cccc(NS(=O)(=O)c3cccs3)c2O[C@@H]1CN(C)Cc1ccc(C(=O)Nc2ccccc2N)cc1	1	·	-5	·	·	·
CC(C)NC(=O)N(C)C[C@H]1Oc2ccc(NC(=O)C3CCCCC3)cc2CC(=O)N([C@H](C)CO)C[C@@H]1C	-2	·	-1	·	1	·
Cc1ccccc1S(=O)(=O)N1CCCCN2[C@H](CO)[C@H](c3ccc(-c4ccccc4)cc3)[C@H]2C1	0	·	73*	·	5	·
CC(C)CN1CCC(=O)N([C@H](CN=[N+]=[N-])Cc2ccccc2)CC1	-1	·	-18	-7	-24	-1

Screens from PubChem BioAssay.
